Source: PubChem BioAssay
Rpn11 inh: Rpn11 (human) deubiquitinase inhibition | O00487 | human 26S proteasome, Ub4-pepOG fluorescence polarization; 20S core pre-blocked with epoxomicin | inhibition, % at 20 µM | 360,000 tested, 0.59% active | AID 588493;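 active means inhibition at 20 µM, scaled to each plate's controls, above about 33%, limit read from the data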
TPT1 inhibitor: blocks Candida albicans tRNA 2'-phosphotransferase | recombinant caTPT1, FP RNA substrate dephosphorylation | inhibition, % at 5 µM | 300,000 tested, 0.81% active;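 active means inhibition above the mean of all tested compounds plus 3 SD, set per screening campaign, cut at about 24% in these data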;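 further: plate controls were DMSO alone for no effect and ferristatin control at 100 nM for full effect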
CSN inh: inhibitors of human CSN-mediated cullin deneddylation. Q92905. Purified CSN, SCF-Nedd8-OG deneddylation, fluorescence polarization. inhibition, % at 12.5 µM. 360,000 tested, 0.38% active;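 active means pattern-corrected inhibition above about 35%, with an unprinted fluorescence ratio check between 0.5 and 1.5, limit read from the data, passing the limit was not always enough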;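 further: 0% = enzyme with substrate and 100% = substrate without enzyme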
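Detection – fluorescence polarization · System – HEK293T-derived human Csn5 enzyme · Controls – substrate-only high control, full reaction low control · Timing – 90 min, room temperature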
HNF4A DNA FP: change in binding of human HNF4 alpha to DNA. HNF4a-FITC DNA binding, fluorescence polarization, 1 h. activity change, % at 10 µM. 360,000 tested, 0.3% active; in the data active means activity change above about 30%, passing the limit was not always enough
SENP1 FRET inh: blocks the human SENP1 SUMO protease catalytic domain. 360,000 tested, 0.21% active. recombinant SENP1 catalytic domain, CyPet-SUMO1-YPet FRET cleavage. inhibition, % at 10 µM. Q9P0U3;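 active means inhibition at least 30% at 10 µM, raw YFP signal under a set limit, fluorescence ratio 0.5 to 1.5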;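 further: 0% = enzyme with DMSO and 100% = no enzyme wells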
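Assay system – human recombinant His6-tagged SENP1 catalytic domain enzyme · Input – SENP1 enzyme, 20 pM final · Buffer or medium – Tris pH 8 buffer plus EDTA, NaCl, BME, BSA, NP40, catalase · Schedule – 50 min reaction at room temperature · Technique – FRET read of cyan and yellow fluorescence · Control set – no-enzyme wells low, DMSO-plus-enzyme wells high control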
TPT1 inh confirm: confirmation of Candida albicans TPT1 inhibitors; shares compounds with TPT1 inhibitor; recombinant caTPT1, fluorescence polarization, RNase T1 coupled; inhibition, % at 5 µM; 2,400 tested, 74% active; AID 2149;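 active means inhibition above the primary screen limit, the mean inhibition of all tested compounds plus 3 SD, cut at about 25% in these data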
RNase T1 counter: RNase T1 inhibition in TPT1 counter-screen | inhibition, % at 5 µM | 2,400 tested, 83% active | shares compounds with TPT1 inhibitor | RNase T1 cleavage, fluorescence polarization, 1536-well;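 active means inhibition above the solvent-only control well mean plus 3 SD, limit set per screening run, cut at about 23% in these data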;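 further: plate controls were DMSO wells with enzyme for no effect and wells without RNase T1 for full effect; inhibitors block cleavage so intact labeled substrate keeps polarization high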
Target sequence (P00651 whole entry, looked up): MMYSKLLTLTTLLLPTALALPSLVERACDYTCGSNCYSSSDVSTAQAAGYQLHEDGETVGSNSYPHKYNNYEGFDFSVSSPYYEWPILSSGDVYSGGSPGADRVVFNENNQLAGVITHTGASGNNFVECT
Rpn11 confirm: Rpn11 inhibition confirmation, single concentration | shares compounds with Rpn11 inh | purified human 26S proteasome, Ub4-pepOG fluorescence polarization; proteasome pretreated with epoxomicin | inhibition, % at 20 µM | 1,900 tested, 29% active | AID 602318
MMP-2 counter-1: blocks human MMP-2, flagging nonselective RPN11 hits | 1,900 tested, 4% active | AID 602330 | shares compounds with Rpn11 inh | inhibition, % at 20 µM | recombinant MMP-2, FRET peptide cleavage fluorescence;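 further: human MMP-2 activated beforehand with APMA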
Target sequence (P08253 whole entry, looked up): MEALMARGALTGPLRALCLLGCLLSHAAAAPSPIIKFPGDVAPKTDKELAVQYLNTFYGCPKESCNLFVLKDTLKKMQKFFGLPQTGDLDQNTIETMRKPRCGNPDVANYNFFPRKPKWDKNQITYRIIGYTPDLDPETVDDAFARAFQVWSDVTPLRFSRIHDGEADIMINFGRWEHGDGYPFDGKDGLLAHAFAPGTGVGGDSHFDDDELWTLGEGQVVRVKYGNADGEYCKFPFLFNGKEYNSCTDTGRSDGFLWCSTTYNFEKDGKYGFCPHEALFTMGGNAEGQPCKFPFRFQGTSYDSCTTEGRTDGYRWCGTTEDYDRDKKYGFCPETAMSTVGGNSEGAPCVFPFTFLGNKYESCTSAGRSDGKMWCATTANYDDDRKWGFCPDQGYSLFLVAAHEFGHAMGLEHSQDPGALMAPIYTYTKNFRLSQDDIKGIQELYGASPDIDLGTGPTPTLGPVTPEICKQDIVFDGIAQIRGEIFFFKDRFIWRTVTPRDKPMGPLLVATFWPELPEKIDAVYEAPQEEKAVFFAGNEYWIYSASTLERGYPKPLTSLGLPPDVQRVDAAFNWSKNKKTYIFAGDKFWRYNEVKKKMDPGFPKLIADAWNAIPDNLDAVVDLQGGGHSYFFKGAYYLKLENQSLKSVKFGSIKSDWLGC
Thrombin FP: counter-screen for RPN11 inhibitors: inhibition of bovine thrombin. 1,900 tested, 13% active. bovine thrombin cleavage of Ub4-pepOG, fluorescence polarization. AID 602333. shares compounds with Rpn11 inh. inhibition, % at 20 µM;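 active means mean inhibition at least 40% at 20 µM, or signal 3 deviations below plate average, so some actives read negative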;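 further: plate controls were thrombin with DMSO for no effect and buffer wells lacking thrombin for full effect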
CSN5 deneddyl: Csn5 (human) deneddylation inhibition, single-concentration validation; shares compounds with CSN inh; Csn5 deneddylation of SCF-Nedd8OG, fluorescence polarization, 90 min; inhibition, % at 16.6 µM; 540 tested, 62% active; AID 720654; in the data active means inhibition above about 50%;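 further: 0% = DMSO with enzyme and 100% = no enzyme wells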
MMP-2 counter-2: MMP-2 (human) inhibition, counter-screen for CSN hits | shares compounds with CSN inh | recombinant MMP-2, FRET substrate fluorescence, 60 min | inhibition, % at 16.6 µM | 540 tested, 33% active;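 active means corrected plate-normalized z-score of 5 or more, or -5 or less, or inhibition of 15% or more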;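 further: plate controls were DMSO wells with enzyme for no effect and buffer wells lacking MMP-2 for full effect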
Thrombin counter: thrombin (bovine) inhibition, counter-screen for CSN hits | shares compounds with CSN inh | bovine thrombin cleavage of Ub4-pepOG, fluorescence polarization | inhibition, % at 16.6 µM | 540 tested, 49% active | AID 720656;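 active means inhibition at or above a set limit, with a fluorescence interference ratio between 0.5 and a set maximum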
HNF4a DNA conf: change in binding of human HNF4 alpha to DNA, retest; activity change, % at 12.5 µM; 210 tested, 99% active; shares compounds with HNF4A DNA FP; HNF4A-FITC DNA binding, fluorescence polarization, 1 h; call rule not given here
* = called active by the depositor; . = no result shown; ! = repeats disagree. Compounds with a hit are over-represented: about 1.6% of the library has one in this group of screens. Unless noted, no stated cut-off is given here; in the data, active means inhibition above about 40%; inactive means the rest.

SMILES	Rpn11 inh	TPT1 inhibitor	CSN inh	HNF4A DNA FP	SENP1 FRET inh	TPT1 inh confirm	RNase T1 counter	Rpn11 confirm	MMP-2 counter-1	Thrombin FP	others
Cc1ccc(N2C(=O)NC(=O)/C(=C\C=C\c3ccco3)C2=O)cc1C	32.0	37.7*	68.9*	1.2	-44.3	51.3*	69.6*	.	.	.	CSN5 deneddyl=68.1*;MMP-2 counter-2=5.9;Thrombin counter=12.2
O=C1NC(=O)N(c2ccc3c(c2)OCO3)C(=O)/C1=C/c1cccs1	-0.3	4.3	4.0	-2.8	-3.2	.	.	.	.	.
CCCCC(=O)N/N=C/c1c(O)n(Cc2ccc(F)cc2)c(=O)[nH]c1=O	50.0*	21.9	17.0	26.1	-5.8	.	.	32.4	-36.6	-0.9
CC1(C)C(C(=O)N2CCN(c3ccc(Cl)cc3)CC2)C1(C)C	49.0*	-1.3	1.8	1.1	0.1	.	.	4.6	-15.8	-6.3
Cc1c(P(=S)(c2ccccc2)c2ccccc2)[n+]2ccccc2n1C	78.9*!	.	74.5*!	74.5	-0.3	.	.	77.8*	-248.9	13.1
CCC1CN1P(=S)(N1CC1CC)N1CC1CC (stereo not drawn)	-4.2	.	4.6	0.5	-2.1	.	.	.	.	.
Cc1ccc(-n2c(O)c(/C=N/N3CCCCC3c3cccnc3)c(=O)[nH]c2=S)cc1 (stereo not drawn)	54.9*	18.9	4.5	16.3	-7.4	.	.	51.5*	-14.2	39.7
CCN(CC)c1ccc(N=Cc2c(O)n(Cc3ccco3)c(=O)[nH]c2=O)cc1	.	45.3*	62.0*	101.6	-31.5	64.0*	68.8*	.	.	.	MMP-2 counter-2=-14.2;Thrombin counter=25.1*
CSCCC(c1nnnn1Cc1ccccc1)N1CCC2(CC1)C(=O)NCN2c1ccccc1 (stereo not drawn)	0.9	.	3.2	-1.7	2.1	.	.	.	.	.
O=[N+]([O-])c1nccn1CC(O)CN1CC1 (stereo not drawn)	10.4	.	8.0	4.1	-1.6	.	.	.	.	.
O=C(N/N=C/c1c(O)n(CCC2=CCCCC2)c(=S)[nH]c1=O)c1ccccc1	47.6*	18.0	7.5	9.4	-27.5	.	.	76.0*	-2.4	12.7
O=C1NC(=O)C(=Cc2ccc(Sc3ccccc3)o2)C(=O)N1	3.7	4.3	1.1	-7.7	-5.2	.	.	.	.	.
COC(=O)c1ccccc1N=Cc1c(O)[nH]c(=O)[nH]c1=O	-0.8	0.2	-0.9	3.1	0.1	.	.	.	.	.
Cc1cc(C=C2C(=O)N(C)C(=S)N(C)C2=O)c(C)n1C1CCCCC1	49.5*	24.5*	49.1*	20.3	37.3	27.6*	39.1*	-2.1	-27.1	14.3	CSN5 deneddyl=112.5*;MMP-2 counter-2=1.4;Thrombin counter=2.7
CN(C)Cc1c[nH]c2cc([N+](=O)[O-])ccc12	-3.9	.	-0.4	0.1	2.6	.	.	.	.	.
NC(N)=N/N=C/c1ccc(N(c2ccccc2)c2ccccc2)cc1	90.9*	-2.0	20.4	11.3	-89.0	.	.	71.1*	-8.3	0.2
CC(C)(C)c1ccc(O)c(N=Cc2c(O)ccc3ccccc23)c1	.	134.9*	56.5*	76.0	-26.4	137.8*	131.2*	.	.	.	CSN5 deneddyl=66.6*;MMP-2 counter-2=-18.9;Thrombin counter=60.8*
O=C1NC(=O)N(c2ccc3c(c2)OCO3)C(=O)/C1=C/c1ccc(N2CCCC2)o1	.	128.1*	41.9*	143.0	27.3	142.5*	140.2*	.	.	.	CSN5 deneddyl=123.9*;MMP-2 counter-2=-14.1;Thrombin counter=83.0*
CN(C)CCCN=Cc1c(O)n(CCc2ccccc2)c(=O)[nH]c1=O	40.6*	72.5*	28.3	43.0*	-3.1	65.0*	82.1*	78.6*	6.6	62.3*	HNF4a DNA conf=60.4*
COc1ccc(OC)c(CC(=O)N(C)C2CCCN(Cc3ccccc3F)C2)c1 (stereo not drawn)	2.6	0.2	0.8	-0.4	-1.1	.	.	.	.	.
O=c1[nH]c(=O)n(Cc2ccco2)c(O)c1/C=N/N1CCCCCC1	0.6	0.3	6.2	-0.1	-5.2	.	.	.	.	.
O=C1NC(=O)N(c2ccc(Cl)cc2)C(=O)/C1=C\c1ccc(Sc2nc3ccccc3[nH]2)o1	52.4*	-2.1	29.6	21.0	-18.5	.	.	73.5*	15.2	48.7*
CN1C(=O)C(=Cc2ccc(Sc3ccccc3)o2)C(=O)N(C)C1=O	62.7*	5.7	0.1	-4.5	0.8	.	.	-30.6	-41.6	-33.3
CN1CCCC2c3ccccc3CCC21 (stereo not drawn)	-17.2	.	3.7	-1.2	-12.4	.	.	.	.	.
Cc1cc(N2CCOCC2)ccc1/C=C1\C(=O)NC(=O)N(c2ccccc2)C1=O	3.6	4.8	5.2	5.3	-10.7	.	.	.	.	.
SMILES	Rpn11 inh	TPT1 inhibitor	CSN inh	HNF4A DNA FP	SENP1 FRET inh	TPT1 inh confirm	RNase T1 counter	Rpn11 confirm	MMP-2 counter-1	Thrombin FP	others
N#Cc1c(/N=C/c2c(O)n(Cc3ccco3)c(=O)[nH]c2=O)sc2c1CCCC2	22.3	44.3*	42.9*	-3.0	-25.6	8.1	13.7	.	.	.	CSN5 deneddyl=73.4*;MMP-2 counter-2=10.0;Thrombin counter=-2.0
O=C(Nc1cc(Cl)cc(Cl)c1)N1Cc2ccccc2-n2nncc2C1	2.5	.	3.7	3.4	2.2	.	.	.	.	.
CS(=O)(=O)c1ccc(C2=C(CNC(=O)c3nccs3)[C@H]3CC[C@@H](C2)N3Cc2ccccc2)cc1	1.4	.	-1.6	3.2	-1.0	.	.	.	.	.
CCCNC(=O)N1[C@H]2CC[C@@H]1C(C(=O)OC)=C(c1ccc(OC(F)(F)F)cc1)C2	4.0	.	-1.1	-2.4	-0.1	.	.	.	.	.
O=C(Nc1ccc(Cl)cc1)N1CC1	2.7	.	2.8	2.5	2.3	.	.	.	.	.
CCN(CC)CCOC(=O)c1ccc(N=Cc2c(O)[nH]c(=O)[nH]c2=O)cc1	99.4*	60.3*	48.0*	60.5*	4.6	70.0*	86.6*	104.3*	-6.0	73.5*	HNF4a DNA conf=99.0*
